Reference: ChEMBL document CHEMBL1154428, “Cloning, nucleotide sequencing, and analysis of the AcrAB-TolC efflux pump of Enterobacter cloacae and determination of its involvement in antibiotic resistance in a clinical isolate” (2007)
≈ marks a conversion by molar mass, not a printed value.

Tests used:
[1] = test system: Enterobacter cloacae; experiment: Antibacterial activity against drug-resistant Enterobacter cloacae EcDC64 isolate expressing AcrAB-TolC efflux pump by broth microdilution method; type: functional
Summary of the method: (§1)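 Broth microdilution MICs for detergents and dyes (SDS, sodium cholate, sodium deoxycholate, acriflavine, ethidium bromide, Triton X-100, crystal violet). E. cloacae inoculum 5 × 10^5 CFU/ml, incubated 16 to 20 h at 37°C. The MIC was the lowest concentration giving complete growth inhibition. The acrA knockout carries a kanamycin-resistance insertion made by Red-mediated recombination.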

[2] = test system: Enterobacter cloacae; experiment: Antibacterial activity against drug-resistant AcrAB-TolC efflux pump deficient Enterobacter cloacae EcdeltaacrA isolate by broth microdilution method; type: functional; summary of the method: as §1
[3] = test system: Enterobacter cloacae; experiment: Antibacterial activity against drug-resistant Enterobacter cloacae EcDC64 isolate expressing pBGS18 plasmid by broth microdilution method
[4] = test system: Enterobacter cloacae; experiment: Antibacterial activity against drug-resistant AcrAB-TolC efflux pump deficient Enterobacter cloacae EcdeltaacrA isolate expressing pAP2 plasmid containing Enterobacter cloacae acrA gene by broth microdilution method; type: functional; summary of the method: as §1
[5] = test system: Enterobacter cloacae; experiment: Antibacterial activity against drug-resistant Enterobacter cloacae EcDC64 isolate expressing pAP3 plasmid containing Enterobacter aerogenes acrR gene by broth microdilution method
[6] = test system: Enterobacter cloacae; experiment: Antibacterial activity against drug-resistant AcrAB-TolC efflux pump deficient Enterobacter cloacae EcdeltaacrA isolate expressing pACYC184 plasmid by broth microdilution method; type: functional; summary of the method: as §1
[7] = test system: Enterobacter cloacae; experiment: Antibacterial activity against drug-resistant AcrAB-TolC efflux pump deficient Enterobacter cloacae EcdeltaacrA isolate in presence of 20 ug/ml efflux pump inhibitor Phe-Arg-beta-naphthylamide by Etest; type: functional
[8] = test system: Enterobacter cloacae; experiment: Antibacterial activity against drug-resistant AcrAB-TolC efflux pump deficient Enterobacter cloacae EcdeltaacrA isolate expressing pACYC184 plasmid by Etest; type: functional
[9] = test system: Enterobacter cloacae; experiment: Antibacterial activity against drug-resistant AcrAB-TolC efflux pump deficient Enterobacter cloacae EcdeltaacrA isolate by Etest; type: functional
[10] = test system: Enterobacter cloacae; experiment: Antibacterial activity against drug-resistant AcrAB-TolC efflux pump deficient Enterobacter cloacae EcdeltaacrA isolate expressing pAP3 plasmid containing Enterobacter aerogenes acrR gene by Etest; type: functional
[11] = test system: Enterobacter cloacae; experiment: Antibacterial activity against drug-resistant Enterobacter cloacae EcDC64 isolate expressing AcrAB-TolC efflux pump by Etest; type: functional
[12] = test system: Enterobacter cloacae; experiment: Antibacterial activity against drug-resistant Enterobacter cloacae EcDC64 isolate expressing pAP1 containing Escherichia coli ampD by Etest; type: functional
[13] = test system: Enterobacter cloacae; experiment: Antibacterial activity against drug-resistant AcrAB-TolC efflux pump deficient Enterobacter cloacae EcdeltaacrA isolate expressing pAP2 plasmid containing Enterobacter cloacae acrA gene by Etest; type: functional
[14] = test system: Enterobacter cloacae; experiment: Antibacterial activity against drug-resistant AcrAB-TolC efflux pump deficient Enterobacter cloacae EcdeltaacrA isolate expressing pBGS18 plasmid by Etest; type: functional
[15] = test system: Enterobacter cloacae; experiment: Antibacterial activity against drug-resistant Enterobacter cloacae EcDC64 isolate expressing AcrAB-TolC efflux pump in presence of 20 ug/ml efflux pump inhibitor Phe-Arg-beta-naphthylamide by Etest
[16] = test system: Enterobacter cloacae
[17] = test system: Enterobacter cloacae; remark: listed apart in the source
[18] = test system: Enterobacter cloacae; remark: listed apart in the source
[19] = test system: Enterobacter cloacae; remark: listed apart in the source
[20] = test system: Enterobacter cloacae; remark: listed apart in the source
[21] = test system: Enterobacter cloacae; remark: listed apart in the source
[22] = test system: Enterobacter cloacae; settings: EcDC64

With `C[n+]1c2cc(N)ccc2cc2ccc(N)cc21.[Cl-]` [EUFLAVINE] the MIC [1] was 128 µg/mL, the MIC [2] was 16 µg/mL and the MIC [3] was 128 µg/mL. For the same molecule, the MIC [4] was 64 µg/mL, the MIC [5] was 32 µg/mL and the MIC [6] was 16 µg/mL.
With `C[C@@H](O)[C@H]1C(=O)N2C(C(=O)O)=C(SCCNC=N)C[C@H]12` [IMIPENEM ANHYDROUS] the MIC [7] was 6 µg/mL, the MIC [8] was > 32 µg/mL and the MIC [9] was 24 µg/mL (≈ 80.2 µM). The MIC [10] was 24 µg/mL (≈ 80.2 µM), the MIC [11] was > 32 µg/mL and the MIC [12] was 2 µg/mL (≈ 6.68 µM). The MIC [13] was > 32 µg/mL, the MIC [14] was > 32 µg/mL and the MIC [15] was 32 µg/mL.
`CC[n+]1c(-c2ccccc2)c2cc(N)ccc2c2ccc(N)cc21.[Br-]` [HOMIDIUM BROMIDE] showed an MIC [1] of 2050 µg/mL, an MIC [2] of 128 µg/mL and an MIC [3] of 2050 µg/mL. The MIC [4] was 1020 µg/mL, the MIC [5] was 256 µg/mL and the MIC [6] was 64 µg/mL.
For `C[C@@H](O)[C@H]1C(=O)N2C(C(=O)O)=C(S[C@@H]3CN[C@H](C(=O)N(C)C)C3)[C@H](C)[C@H]12` [MEROPENEM], the MIC [7] was 1 µg/mL, the MIC [8] was > 32 µg/mL and the MIC [9] was 24 µg/mL (≈ 62.6 µM). The MIC [10] was 24 µg/mL (≈ 62.6 µM), the MIC [11] was > 32 µg/mL and the MIC [12] was 0.75 µg/mL (≈ 1.96 µM). For the same molecule, the MIC [13] was > 32 µg/mL, the MIC [14] was > 32 µg/mL and the MIC [15] was 32 µg/mL.
GENTAMICIN showed an MIC [16] of 0.25 µg/mL, an MIC [17] of 0.125 µg/mL and an MIC [18] of 1 µg/mL. The MIC [19] was 1 µg/mL, the MIC [20] was 0.125 µg/mL and the MIC [21] was 0.094 µg/mL. It also gave an MIC [22] of 1.5 µg/mL.
`CCCCCCCCCCCCOS(=O)(=O)[O-].[Na+]` [SODIUM LAURYL SULFATE] gave an MIC [1] of 8190 µg/mL, an MIC [2] of 256 µg/mL and an MIC [3] of 8190 µg/mL. The MIC [4] was 4100 µg/mL, the MIC [5] was 1020 µg/mL and the MIC [6] was 128 µg/mL.
For `CN(C)c1ccc(C(=C2C=CC(=[N+](C)C)C=C2)c2ccc(N(C)C)cc2)cc1.[Cl-]` [GENTIAN VIOLET], the MIC [1] was 4100 µg/mL, the MIC [2] was 512 µg/mL and the MIC [3] was 4100 µg/mL. It also gave an MIC [4] of 1020 µg/mL, an MIC [5] of 1020 µg/mL and an MIC [6] of 256 µg/mL.
